Results collected from several papers.
Target: D(3) dopamine receptor (DRD3, Homo sapiens, UniProt P35462)

For `Cc1c(N2CCNCC2)nc2ccc(Br)cc2c1C(=O)NC[C@H](CCC(=O)O)c1ccccc1Cl`, the inhibition was 3.81% (ligand displacement; 10 µM).
`c1ccc(C(NCCNC(c2ccccc2)c2ccccc2)c2ccccc2)cc1` gave an inhibition of 77% (cell-free assay; 10 µM).
`COCc1c(-c2cc3cc(C)cc(OC)c3s2)c2c(N)ncnn2c1CN1CCNC(=O)C1` gave an inhibition of 29% (ligand displacement; radioligand; 10 µM).
The inhibition of `COc1ccc(C(=O)NCc2cc(C(C)C)no2)cc1OC1CCN(C)CC1` is reported as 15% (ligand displacement; radioligand; 10 µM).
For `CC(C)Cn1cnc2c(N)nc3ccccc3c21`, the inhibition was 18% (ligand displacement; radioligand; 10 µM).
The inhibition of `CC(C)N1CCC[C@H]1CNC(=O)c1cn(C2CCCC2)c(=O)c2c1c1ccccc1n2C` is reported as 26% (ligand displacement; radioligand; 10 µM).
With `N#CC1(c2ccccn2)CCN(Cc2cc(C(=O)O)c(=O)n3ccccc23)CC1` the inhibition was -7.39% (cell-free assay; 10 µM).
`O=C(Nc1cccnn1)N1CCN([C@@H]2CCOc3cc(C(F)(F)F)ccc32)CC1` gave an inhibition of 9% (cell-free assay; 20 µM).
The inhibition of `CN(CCN1CCC(OC(=O)Nc2ccccc2-c2ccccc2)CC1)C(=O)c1ccc(CN2CCC(C(N)=O)CC2)cc1` is reported as -4% (ligand displacement; radioligand; 1 µM).
The inhibition of `c1ccc(C2(N3CCCCC3)CCCCC2)cc1` is reported as -9.9% (enzyme activity; inhibitor; 10 µM).
`C[C@H](C(=O)N[C@H]1COc2ccccc2[C@@H]1S(C)(=O)=O)c1ccc(F)cc1` has an inhibition of 6% (cell-free assay; 10 µM).
For `CCc1ccc(OCC(=O)N2CCN(Cc3ccc4c(c3)OCO4)CC2)c(Br)c1`, the inhibition was -4.8% (enzyme activity; inhibitor; 10 µM).
`COc1ccc(S(=O)(=O)N2CCCCC2)cc1C` has an inhibition of < 30% (ligand displacement; radioligand; 10 µM).
